Experimental data reported in ChEMBL document CHEMBL3244034, “Semisynthetic cephalosporins. Synthesis and structure-activity relationships of 7-(1-pyrryl)- and 7-(1-indolyl)acetamidocephalosporin derivatives” (1978).
Values after ≈ are worked out from the molar mass of the structure shown. Active and inactive are the calls of the source. The calls are words filed in the database; no cut-off is given here.

Legend:
Staphylococcus aureus [1] = test: Antibacterial activity against benzylpenicillin-resistant Staphylococcus aureus after 17 hrs by serial two fold dilution method; assay type: functional
Outline: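 Agar dilution MIC. Compound was serially diluted twofold in Mueller-Hinton agar. The surface was inoculated with a diluted 18-24-h broth culture […]. Plates were incubated 17 h at 37 °C. MIC was taken as the lowest concentration giving complete or virtually complete inhibition of visible growth.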

Staphylococcus aureus [2] = test: Antibacterial activity against Staphylococcus aureus after 17 hrs by serial two fold dilution method; assay type: functional
Outline: (§1)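 Agar dilution MIC: compound serially diluted twofold in Mueller-Hinton agar. Plate surfaces were inoculated with a suitably diluted 18-24-h broth culture and incubated 17 h at 37 °C. MIC was read as the lowest concentration giving complete or virtually complete inhibition of visible growth.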

[3] = test system: Staphylococcus epidermidis; test: Antibacterial activity against Staphylococcus epidermidis after 17 hrs by serial two fold dilution method; assay type: functional; outline: as §1
Enterococcus faecalis = test: Antibacterial activity against Staphylococcus faecalis after 17 hrs by serial two fold dilution method; assay type: functional; outline: as §1
Streptococcus pneumoniae = test: Antibacterial activity against Streptococcus pneumoniae after 17 hrs by serial two fold dilution method; assay type: functional; outline: as §1
Streptococcus pyogenes [4] = test: Antibacterial activity against Streptococcus pyogenes after 17 hrs by serial two fold dilution method; assay type: functional; outline: as §1
Klebsiella aerogenes = test: Antibacterial activity against Enterobacter aerogenes after 17 hrs by serial two fold dilution method; assay type: functional
Enterobacter cloacae = test: Antibacterial activity against Enterobacter cloacae after 17 hrs by serial two fold dilution method; assay type: functional
Escherichia coli [5] = test: Antibacterial activity against Escherichia coli after 17 hrs by serial two fold dilution method; assay type: functional; outline: as §1
Klebsiella pneumoniae [6] = test: Antibacterial activity against Klebsiella pneumoniae after 17 hrs by serial two fold dilution method; assay type: functional; outline: as §1
Proteus mirabilis [7] = test: Antibacterial activity against Proteus mirabilis after 17 hrs by serial two fold dilution method; assay type: functional; outline: as §1
Proteus vulgaris = test: Antibacterial activity against Proteus vulgaris after 17 hrs by serial two fold dilution method; assay type: functional; outline: as §1
Providencia stuartii = test: Antibacterial activity against Providencia stuartii after 17 hrs by serial two fold dilution method; assay type: functional; outline: as §1
Pseudomonas aeruginosa = test: Antibacterial activity against Pseudomonas aeruginosa after 17 hrs by serial two fold dilution method; assay type: functional; outline: as §1
Salmonella [8] = test: Antibacterial activity against Salmonella schottmuelleri after 17 hrs by serial two fold dilution method; assay type: functional; outline: as §1
Staphylococcus aureus [9] = test: Antibacterial activity against benzylpenicillin-resistant Staphylococcus aureus infected in sc dosed CD1 mouse assessed as host survival administered 1 and 4 hrs after infection measured on day 4; assay type: functional
Outline: (§2)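 Male albino CD-1 mice, 20 (± 1) g, infected intraperitoneally with a bacterial suspension giving uniformly lethal infection. Groups of ten mice were treated subcutaneously with antibiotic at 1 and 4 h post-infection. Survival over 4 days was recorded.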

Escherichia coli [10] = test: Antibacterial activity against Escherichia coli infected in sc dosed CD1 mouse assessed as host survival administered 1 and 4 hrs after infection measured on day 4; assay type: functional; outline: as §2
Klebsiella pneumoniae [11] = test: Antibacterial activity against Klebsiella pneumoniae infected in sc dosed CD1 mouse assessed as host survival administered 1 and 4 hrs after infection measured on day 4; assay type: functional; outline: as §2
Proteus mirabilis [12] = test: Antibacterial activity against Proteus mirabilis infected in sc dosed CD1 mouse assessed as host survival administered 1 and 4 hrs after infection measured on day 4; assay type: functional; outline: as §2
Salmonella [13] = test: Antibacterial activity against Salmonella schottmuelleri infected in sc dosed CD1 mouse assessed as host survival administered 1 and 4 hrs after infection measured on day 4; assay type: functional; outline: as §2
Neisseria gonorrhoeae = test: Antibacterial activity against Neisseria gonorrhoeae after 17 hrs by serial two fold dilution method; assay type: functional, organism-based
Haemophilus influenzae = test: Antibacterial activity against Haemophilus influenzae after 17 hrs by serial two fold dilution method; assay type: functional, organism-based
Bacteroides fragilis = test: Antibacterial activity against Bacteroides fragilis after 17 hrs by serial two fold dilution method; assay type: functional, organism-based
Fusobacterium varium = test: Antibacterial activity against Fusobacterium varium after 17 hrs by serial two fold dilution method; assay type: functional, organism-based
Streptococcus pyogenes [14] = test: Antibacterial activity against Streptococcus pyogenes infected in po dosed CD1 mouse assessed as host survival administered 1 and 4 hrs after infection measured on day 4; assay type: functional

SMILES	MIC (Staphylococcus aureus [1])	MIC (Staphylococcus aureus [2])	MIC [3]	MIC (Enterococcus faecalis)	MIC (Streptococcus pneumoniae)	MIC (Streptococcus pyogenes [4])	MIC (Klebsiella aerogenes)	MIC (Enterobacter cloacae)	MIC (Escherichia coli [5])	MIC (Klebsiella pneumoniae [6])	MIC (Proteus mirabilis [7])	MIC (Proteus vulgaris)	MIC (Providencia stuartii)	MIC (Pseudomonas aeruginosa)	MIC (Salmonella [8])	also measured
CC1=C(C(=O)O)N2C(=O)[C@@H](NC(=O)Cn3ccc4ccccc43)[C@H]2SC1	3.1 µg/mL (≈ 8.35 µM)	1.6 µg/mL (≈ 4.31 µM)	6.2 µg/mL (≈ 16.7 µM)	> 100 µg/mL	1.6 µg/mL (≈ 4.31 µM)	0.8 µg/mL (≈ 2.15 µM)	> 100 µg/mL	> 100 µg/mL	> 100 µg/mL	> 100 µg/mL	> 100 µg/mL	> 100 µg/mL	> 100 µg/mL	> 100 µg/mL	> 100 µg/mL	–
Cc1nnc(SCC2=C(C(=O)O)N3C(=O)[C@@H](NC(=O)Cn4cccc4)[C@H]3SC2)s1	0.8 µg/mL (≈ 1.77 µM)	0.2 µg/mL (≈ 0.443 µM)	0.8 µg/mL (≈ 1.77 µM)	> 100 µg/mL	0.1 µg/mL (≈ 0.221 µM)	0.1 µg/mL (≈ 0.221 µM)	100 µg/mL (≈ 221 µM)	100 µg/mL (≈ 221 µM)	12.5 µg/mL (≈ 27.7 µM)	6.2 µg/mL (≈ 13.7 µM)	25 µg/mL (≈ 55.4 µM)	> 100 µg/mL	25 µg/mL (≈ 55.4 µM)	> 100 µg/mL	6.2 µg/mL (≈ 13.7 µM)	–
Cc1nnc(SCC2=C(C(=O)O)N3C(=O)[C@@H](NC(=O)Cn4cnnn4)[C@H]3SC2)s1 [CEFAZOLIN]	0.4 µg/mL (≈ 0.88 µM)	0.2 µg/mL (≈ 0.44 µM)	0.8 µg/mL (≈ 1.76 µM)	> 100 µg/mL	0.1 µg/mL (≈ 0.22 µM)	0.1 µg/mL (≈ 0.22 µM)	> 50 µg/mL	–	0.8 µg/mL (≈ 1.76 µM)	1.6 µg/mL (≈ 3.52 µM)	6.2 µg/mL (≈ 13.6 µM)	> 100 µg/mL	> 50 µg/mL	> 100 µg/mL	1.6 µg/mL (≈ 3.52 µM)	ED50 (Staphylococcus aureus [9]): 22 mg/kg; ED50 (Escherichia coli [10]): 0.6 mg/kg; ED50 (Klebsiella pneumoniae [11]): 42 mg/kg; ED50 (Proteus mirabilis [12]): 79 mg/kg; ED50 (Salmonella [13]): 2.2 mg/kg; Activity (Neisseria gonorrhoeae): inactive; Activity (Haemophilus influenzae): inactive; Activity (Bacteroides fragilis): inactive; Activity (Fusobacterium varium): inactive; ED50 (Streptococcus pyogenes [14]): 1.8 mg/kg
Cn1nnnc1SCC1=C(C(=O)O)N2C(=O)[C@@H](NC(=O)Cn3cccc3C=O)[C@H]2SC1	1.6 µg/mL (≈ 3.45 µM)	0.8 µg/mL (≈ 1.73 µM)	3.1 µg/mL (≈ 6.69 µM)	> 100 µg/mL	–	0.2 µg/mL (≈ 0.431 µM)	100 µg/mL (≈ 216 µM)	> 100 µg/mL	12.5 µg/mL (≈ 27 µM)	12.5 µg/mL (≈ 27 µM)	50 µg/mL (≈ 108 µM)	> 100 µg/mL	50 µg/mL (≈ 108 µM)	> 100 µg/mL	6.2 µg/mL (≈ 13.4 µM)	–
Cc1nnc(SCC2=C(C(=O)O)N3C(=O)[C@@H](NC(=O)Cn4cccc4C=O)[C@H]3SC2)s1	0.8 µg/mL (≈ 1.67 µM)	0.4 µg/mL (≈ 0.834 µM)	1.6 µg/mL (≈ 3.34 µM)	> 100 µg/mL	0.2 µg/mL (≈ 0.417 µM)	0.2 µg/mL (≈ 0.417 µM)	> 100 µg/mL	> 100 µg/mL	50 µg/mL (≈ 104 µM)	50 µg/mL (≈ 104 µM)	100 µg/mL (≈ 209 µM)	> 100 µg/mL	> 100 µg/mL	> 100 µg/mL	12.5 µg/mL (≈ 26.1 µM)	–
CC(=O)OCC1=C(C(=O)O)N2C(=O)[C@@H](NC(=O)Cc3cccs3)[C@H]2SC1 [CEPHALOTHIN]	0.4 µg/mL (≈ 1.01 µM)	0.1 µg/mL (≈ 0.252 µM)	0.4 µg/mL (≈ 1.01 µM)	100 µg/mL (≈ 252 µM)	0.1 µg/mL (≈ 0.252 µM)	0.1 µg/mL (≈ 0.252 µM)	> 50 µg/mL	> 100 µg/mL	6.2 µg/mL (≈ 15.6 µM)	3.1 µg/mL (≈ 7.82 µM)	6.2 µg/mL (≈ 15.6 µM)	> 100 µg/mL	100 µg/mL (≈ 252 µM)	> 100 µg/mL	0.8 µg/mL (≈ 2.02 µM)	–
